Results published in ChEMBL document CHEMBL4813913, “In vitro identification of imidazo[1,2-a]pyrazine-based antileishmanial agents and evaluation of L. major casein kinase 1 inhibition” (Eur J Med Chem, 2021).

Assays:
Aurora kinase B [1] = target: T1, Aurora kinase B (Homo sapiens, UniProt Q96GD4); assay: Inhibition of recombinant human AURKB expressed in baculovirus infected Sf9 cells using MBP as substrate in presence of ATP measured after 30 mins by ADP-Glo assay; conditions: sf9, 0.5 h
[2] = target: T2, Dual specificity tyrosine-phosphorylation-regulated kinase 1A (Rattus norvegicus, UniProt Q63470); assay: Inhibition of recombinant rat DYRK1A (1 to 499 ) expressed in bacterial expression system using KKISGRLSPIMTEQ as substrate in presence of ATP measured after 30 mins by ADP-Glo assay; conditions: 0.5 h
CDK2/Cyclin A2 = CDK2/Cyclin A2 (Homo sapiens, UniProt P24941); assay: Inhibition of human CDK2/ cyclinA using histone H1 as substrate in presence of ATP measured after 30 mins by ADP-Glo assay; format: protein-complex assay
Leishmania amazonensis = assay: Antileishmanial activity against amastigote stage Leishmania amazonensis (MHOM/BR/73/M2269) infected in mouse RAW264.7 cells assessed as reduction in parasitic proliferation measured by SYBR Green 1 dye based fluorescence assay; format: functional, organism-based; conditions: MHOM/BR/73/M2269, RAW264.7
In short: (§1)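 RAW 264.7 macrophages seeded at 100,000 cells/well in DMEM with 10% heat-inactivated FBS, 24 h at 37 °C, 5% CO₂. Infected with plateau-phase promastigotes (parasite:macrophage 16:1) for 24 h. Compounds serially diluted, final 391 nM–100 μM. Amastigote viability read by SYBR Green I after lysis and 3 freeze-thaw cycles. IC50 by nonlinear regression against excipient-treated controls. Miltefosine reference.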

CDK9/cyclin T1 [3] = target: T3, CDK9/cyclin T1 (Homo sapiens, UniProt P50750); assay: Inhibition of human recombinant CDK9/CyclinT expressed in baculovirus infected Sf9 cells using YSPTSPSYSPTSPSYSPTSPSKKK as substrate in presence of ATP measured after 30 mins by ADP-Glo assay
[4] = Selectivity index, ratio of CC50 for human MRC5 cells to IC50 for amastigote stage of Leishmania donovani (MHOM/ET/67/HU3) infected in mouse RAW264.7 cells; format: toxicity, cell-based; conditions: read-out: Ratio CC50/IC50
In short: (§2)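 Selectivity index is CC50 on RAW 264.7 or MRC-5 cells divided by IC50 on intracellular amastigotes.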

Leishmania braziliensis = assay: Antileishmanial activity against amastigote stage of Leishmania braziliensis (MHOM/BR/75/M2903b) infected in mouse RAW264.7 cells assessed as reduction in parasitic proliferation measured by SYBR Green 1 dye based fluorescence assay; format: functional, organism-based; in short: as §1
Leishmania donovani = assay: Antileishmanial activity against amastigote stage of Leishmania donovani (MHOM/ET/67/HU3) infected in mouse RAW264.7 cells assessed as reduction in parasitic proliferation measured by SYBR Green 1 dye based fluorescence assay; format: functional, organism-based; conditions: MHOM/ET/67/HU3, RAW264.7; in short: as §1
Leishmania infantum = assay: Antileishmanial activity against amastigote stage of Leishmania infantum (MHOM/FR/2008/LEM5700) infected in mouse RAW264.7 cells assessed as reduction in parasitic proliferation measured by SYBR Green 1 dye based fluorescence assay; format: functional, organism-based; conditions: MHOM/FR/2008/LEM5700, RAW264.7; in short: as §1
[5] = Selectivity index, ratio of CC50 for human MRC5 cells to IC50 for amastigote stage of Leishmania infantum (MHOM/FR/2008/LEM5700) infected in mouse RAW264.7 cells; format: toxicity, cell-based; conditions: read-out: Ratio CC50/IC50; in short: as §2
[6] = Selectivity index, ratio of CC50 for human MRC5 cells to IC50 for amastigote stage of Leishmania braziliensis (MHOM/BR/75/M2903b) infected in mouse RAW264.7 cells; format: toxicity, cell-based; conditions: read-out: Ratio CC50/IC50; in short: as §2
[7] = target: Serine/threonine-protein kinase pim-1 (Homo sapiens, UniProt P11309); assay: Inhibition of recombinant human PIM1 expressed in bacteria using histone H1 as substrate in presence of ATP measured after 30 mins by ADP-Glo assay; conditions: 0.5 h
[8] = target: Cyclin-dependent kinase 5/CDK5 activator 1 (Homo sapiens, UniProt Q00535); assay: Inhibition of human recombinant CDK5/ p25 expressed in bacterial expression system using histone H1 as substrate in presence of ATP measured after 30 mins by ADP-Glo assay
[9] = Toxicity against Galleria mellonella larva assessed as cuticular darkening at 50 mg/kg measured for 7 days; format: organism-based; conditions: in vivo, 168 h, time 7 day
In short: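 G. mellonella larvae (6th stage, 260–320 mg), groups of ten. Injected in the 4th left pro-leg with 10 μL at 10–50 mg/kg; controls got PBS/DMSO (DMSO <40%). Kept in the dark at 37 °C. Survival and cuticular darkening scored daily for 7 days; death taken as no movement on stimulus. Kaplan-Meier with log-rank test; two independent experiments.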

[10] = Selectivity index, ratio of CC50 for mouse RAW264.7 cells to IC50 for amastigote stage of Leishmania amazonensis (MHOM/BR/73/M2269) infected in mouse RAW264.7 cells; format: toxicity, cell-based; conditions: read-out: Ratio CC50/IC50; in short: as §2
[11] = target: Dual specificity protein kinase CLK1 (Mus musculus, UniProt P22518); assay: Inhibition of recombinant mouse CLK1 expressed in bacteria using GRSRSRSRSRSR as substrate in presence of ATP measured after 30 mins by ADP-Glo assay
CDK9/cyclin T1 [12] = target: T3, CDK9/cyclin T1; assay: Inhibition of human recombinant CDK9/CyclinT expressed in baculovirus infected Sf9 cells using YSPTSPSYSPTSPSYSPTSPSKKK as substrate in presence of [gamma-33P]ATP by radiometric assay
[13] = Inhibition of recombinant Leishmania major CK1.2 expressed in bacterial expression system using RRKHAAIGSpAYSITA as substrate in presence of [gamma-33P]ATP by radiometric assay
Aurora kinase B [14] = target: T1, Aurora kinase B; assay: Inhibition of recombinant human AURKB expressed in baculovirus infected Sf9 cells using MBP as substrate in presence of [gamma-33P]ATP measured by radiometric assay
[15] = target: T2, Dual specificity tyrosine-phosphorylation-regulated kinase 1A; assay: Inhibition of recombinant rat DYRK1A (1 to 499 ) expressed in bacterial expression system using KKISGRLSPIMTEQ as substrate in presence of [gamma-33P]ATP measured by radiometric assay; conditions: for inhibition (INH): rat
[16] = target: Receptor-interacting serine/threonine-protein kinase 3 (Homo sapiens, UniProt Q9Y572); assay: Inhibition of recombinant human RIPK3 expressed in baculovirus infected Sf9 cells using MBP as substrate in presence of [gamma-33P]ATP by radiometric assay
Sequence of Receptor-interacting serine/threonine-protein kinase 3 (Q9Y572 whole entry): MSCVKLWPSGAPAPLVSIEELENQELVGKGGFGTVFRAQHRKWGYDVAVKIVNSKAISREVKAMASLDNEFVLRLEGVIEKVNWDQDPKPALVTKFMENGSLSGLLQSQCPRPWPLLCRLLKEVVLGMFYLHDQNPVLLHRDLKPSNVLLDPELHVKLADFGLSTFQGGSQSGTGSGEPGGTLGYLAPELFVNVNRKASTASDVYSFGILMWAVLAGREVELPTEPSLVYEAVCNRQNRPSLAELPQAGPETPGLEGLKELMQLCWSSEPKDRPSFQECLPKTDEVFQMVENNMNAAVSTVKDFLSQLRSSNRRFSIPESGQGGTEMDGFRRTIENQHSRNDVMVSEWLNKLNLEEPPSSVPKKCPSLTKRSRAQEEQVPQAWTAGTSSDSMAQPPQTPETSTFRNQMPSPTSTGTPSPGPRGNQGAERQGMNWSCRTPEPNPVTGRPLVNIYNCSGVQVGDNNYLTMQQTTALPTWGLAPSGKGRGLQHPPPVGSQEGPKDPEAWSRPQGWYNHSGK

T1 sequence (Q96GD4 whole entry): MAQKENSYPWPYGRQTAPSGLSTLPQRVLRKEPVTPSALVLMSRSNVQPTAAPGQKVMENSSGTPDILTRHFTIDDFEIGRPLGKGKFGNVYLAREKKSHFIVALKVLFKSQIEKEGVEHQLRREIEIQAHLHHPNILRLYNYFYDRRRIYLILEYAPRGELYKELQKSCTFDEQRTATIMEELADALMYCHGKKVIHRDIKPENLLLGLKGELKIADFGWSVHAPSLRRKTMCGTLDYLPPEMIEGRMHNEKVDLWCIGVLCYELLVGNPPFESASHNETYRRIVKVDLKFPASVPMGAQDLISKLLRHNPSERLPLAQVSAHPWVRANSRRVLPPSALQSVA
T3 sequence (O60563 whole entry): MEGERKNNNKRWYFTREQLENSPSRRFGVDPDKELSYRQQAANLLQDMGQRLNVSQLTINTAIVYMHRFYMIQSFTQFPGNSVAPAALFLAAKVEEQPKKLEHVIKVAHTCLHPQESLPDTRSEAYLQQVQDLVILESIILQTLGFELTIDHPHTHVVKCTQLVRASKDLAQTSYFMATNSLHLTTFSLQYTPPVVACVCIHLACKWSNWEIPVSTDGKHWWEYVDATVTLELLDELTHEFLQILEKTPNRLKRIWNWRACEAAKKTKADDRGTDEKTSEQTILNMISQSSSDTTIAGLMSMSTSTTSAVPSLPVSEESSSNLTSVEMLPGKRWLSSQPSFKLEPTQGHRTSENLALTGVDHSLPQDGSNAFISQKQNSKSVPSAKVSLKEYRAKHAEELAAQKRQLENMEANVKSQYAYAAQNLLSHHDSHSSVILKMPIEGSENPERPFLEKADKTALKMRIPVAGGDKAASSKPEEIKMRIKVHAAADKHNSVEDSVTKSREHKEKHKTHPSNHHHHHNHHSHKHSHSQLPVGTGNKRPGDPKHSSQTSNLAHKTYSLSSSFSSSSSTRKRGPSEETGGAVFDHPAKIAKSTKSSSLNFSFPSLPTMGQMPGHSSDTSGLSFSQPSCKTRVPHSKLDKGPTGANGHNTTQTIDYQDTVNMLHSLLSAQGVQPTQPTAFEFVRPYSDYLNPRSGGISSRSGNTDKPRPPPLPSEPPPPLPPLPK
T3 sequence (P50750 whole entry): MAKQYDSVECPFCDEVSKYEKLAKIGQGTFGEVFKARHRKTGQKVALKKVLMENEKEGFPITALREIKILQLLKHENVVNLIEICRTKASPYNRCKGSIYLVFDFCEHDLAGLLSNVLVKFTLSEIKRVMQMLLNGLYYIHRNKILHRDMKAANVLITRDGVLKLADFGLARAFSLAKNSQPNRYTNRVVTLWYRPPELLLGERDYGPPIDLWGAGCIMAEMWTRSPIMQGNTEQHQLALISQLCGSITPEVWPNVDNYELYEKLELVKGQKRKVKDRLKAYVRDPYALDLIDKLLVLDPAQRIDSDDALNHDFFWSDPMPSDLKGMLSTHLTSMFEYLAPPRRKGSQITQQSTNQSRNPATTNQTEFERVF
Sequence of Dual specificity protein kinase CLK1 (P22518 whole entry): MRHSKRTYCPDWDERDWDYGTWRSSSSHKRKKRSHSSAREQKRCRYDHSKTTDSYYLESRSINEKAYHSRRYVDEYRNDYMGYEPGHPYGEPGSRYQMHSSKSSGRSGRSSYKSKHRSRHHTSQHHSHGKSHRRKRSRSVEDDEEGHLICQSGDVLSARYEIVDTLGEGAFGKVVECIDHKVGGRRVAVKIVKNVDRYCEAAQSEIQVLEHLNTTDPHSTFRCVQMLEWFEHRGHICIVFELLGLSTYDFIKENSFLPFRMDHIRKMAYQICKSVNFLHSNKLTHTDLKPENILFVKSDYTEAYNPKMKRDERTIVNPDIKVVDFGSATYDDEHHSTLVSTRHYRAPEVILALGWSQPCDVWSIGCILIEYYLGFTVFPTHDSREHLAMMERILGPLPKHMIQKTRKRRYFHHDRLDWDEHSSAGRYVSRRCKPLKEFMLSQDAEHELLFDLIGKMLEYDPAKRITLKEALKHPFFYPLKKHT
Sequence of Serine/threonine-protein kinase pim-1 (P11309 whole entry): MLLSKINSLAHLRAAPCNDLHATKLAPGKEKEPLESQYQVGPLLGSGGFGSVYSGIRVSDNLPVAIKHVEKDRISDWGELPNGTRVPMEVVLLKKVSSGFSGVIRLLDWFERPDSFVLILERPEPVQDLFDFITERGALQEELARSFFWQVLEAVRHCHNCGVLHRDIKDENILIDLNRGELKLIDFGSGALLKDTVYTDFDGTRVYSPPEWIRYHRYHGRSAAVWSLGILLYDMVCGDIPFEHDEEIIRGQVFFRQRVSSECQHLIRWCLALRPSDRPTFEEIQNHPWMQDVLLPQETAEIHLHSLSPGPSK
Sequence of Cyclin-dependent kinase 5/CDK5 activator 1 (Q00535 whole entry): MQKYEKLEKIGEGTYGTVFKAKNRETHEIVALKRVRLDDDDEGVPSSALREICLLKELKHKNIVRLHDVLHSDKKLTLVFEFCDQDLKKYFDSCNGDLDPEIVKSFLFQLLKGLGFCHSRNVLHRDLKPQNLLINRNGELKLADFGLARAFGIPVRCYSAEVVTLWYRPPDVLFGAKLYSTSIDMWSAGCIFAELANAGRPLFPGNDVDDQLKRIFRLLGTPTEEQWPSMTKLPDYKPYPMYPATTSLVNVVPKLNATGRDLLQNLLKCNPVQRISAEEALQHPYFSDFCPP
Sequence of Cyclin-dependent kinase 5/CDK5 activator 1 (Q15078 whole entry, further chain): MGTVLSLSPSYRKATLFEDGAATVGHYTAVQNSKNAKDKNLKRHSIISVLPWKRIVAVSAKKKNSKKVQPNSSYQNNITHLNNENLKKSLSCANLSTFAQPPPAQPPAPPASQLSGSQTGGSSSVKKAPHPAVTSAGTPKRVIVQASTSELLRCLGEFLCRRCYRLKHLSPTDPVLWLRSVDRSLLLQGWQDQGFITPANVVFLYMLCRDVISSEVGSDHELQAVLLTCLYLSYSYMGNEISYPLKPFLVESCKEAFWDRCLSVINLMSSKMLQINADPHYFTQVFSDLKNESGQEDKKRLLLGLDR

SMILES | inhibition (INH) (Aurora kinase B [1]) | inhibition (INH) [2] | IC50 (CDK2/Cyclin A2) | IC50 (Leishmania amazonensis) | IC50 (CDK9/cyclin T1 [3]) | selectivity ratio [4] | IC50 (Leishmania braziliensis) | IC50 (Leishmania donovani) | IC50 (Leishmania infantum) | selectivity ratio [5] | selectivity ratio [6] | inhibition (INH) [7] | IC50 [8] | Activity [9] | selectivity ratio [10] | IC50 (CDK9/cyclin T1 [12]) | IC50 [13] | inhibition (INH) (Aurora kinase B [14]) | inhibition (INH) [15] | inhibition (INH) [16] | further results
CN(C)c1nccn2c(-c3ccncc3)c(-c3ccc(F)cc3)nc12 | Not Active | Not Active | > 10 µM | 28.4 µM | > 10 µM | 36.5 | 57.9 µM | 2.74 µM | 12.8 µM | 7.8 | 1.7 | Not Active | > 10 µM | Non-Toxic | 1.5 | – | – | – | – | – | IC50 [11]: > 10 µM
CN(C)c1nccn2c(-c3cncnc3)c(-c3ccc(F)cc3)nc12 | Not Active | Not Active | > 10 µM | > 50 µM | > 10 µM | – | 22.8 µM | > 50 µM | > 50 µM | – | 4.4 | Not Active | > 10 µM | Non-Toxic | – | – | – | – | – | – | IC50 [11]: > 10 µM
CSc1nccc(-c2c(-c3ccc(F)cc3)nc3c(Cl)nccn23)n1 | – | – | – | > 100 µM | – | – | 74 µM | > 100 µM | > 100 µM | – | 1.1 | – | – | Non-Toxic | – | > 10 µM | > 10 µM | Not Active | Not Active | Not Active | –
CN(C)c1nccn2c(-c3ccnc(N)n3)c(-c3ccccc3)nc12 | – | – | – | 23.4 µM | – | – | 56.5 µM | > 100 µM | > 100 µM | – | 1 | – | – | Non-Toxic | 1.9 | > 10 µM | 0.035 µM | Not Active | Not Active | Not Active | –
CN(C)c1nccn2c(-c3ccc4[nH]ncc4c3)c(-c3ccc(F)cc3)nc12 | Not Active | Not Active | > 10 µM | > 12.5 µM | > 10 µM | 2 | > 12.5 µM | > 12.5 µM | 12.9 µM | 2 | 2 | Not Active | > 10 µM | Non-Toxic | 0.6 | – | – | – | – | – | IC50 [11]: > 10 µM
CN(C)c1nccn2c(-c3ccnc(N)n3)c(-c3ccc(F)cc3)nc12 | – | – | – | 6.12 µM | – | 10 | 24.3 µM | 9.97 µM | 6.55 µM | 15.2 | 4.1 | – | – | Non-Toxic | 6.9 | > 10 µM | 0.042 µM | Not Active | Not Active | Not Active | –
CSc1nccc(-c2c(-c3ccccc3)nc3c(N(C)C)nccn23)n1 | – | – | – | 5.99 µM | – | 4.6 | 45.6 µM | 17.6 µM | 12.5 µM | 6.5 | 1.8 | – | – | Non-Toxic | 5.6 | > 10 µM | 3.5 µM | Not Active | Not Active | Not Active | –
CSc1nccc(-c2c(-c3ccccc3)nc3c(Cl)nccn23)n1 | – | – | – | 3.2 µM | – | 3.4 | 17.7 µM | 9.82 µM | 1.93 µM | 17.3 | 1.9 | – | – | Non-Toxic | 15.8 | > 10 µM | 5 µM | Not Active | Not Active | Not Active | –
CSc1nccc(-c2c(-c3ccc(F)cc3)nc3c(N(C)C)nccn23)n1 | – | – | – | 12.5 µM | – | 6.4 | 63.5 µM | 10.4 µM | 6.2 µM | 10.8 | 1.1 | – | – | Non-Toxic | 2.9 | > 10 µM | 1 µM | Not Active | Not Active | Not Active | –
CSc1nccc(-c2c(-c3ccc(F)cc3)nc3c(N)nccn23)n1 | – | – | – | > 12.5 µM | – | 1.5 | > 12.5 µM | > 12.5 µM | > 12.5 µM | 1.5 | 1.5 | – | – | Non-Toxic | > 0.9 | > 10 µM | 0.65 µM | Not Active | – | Not Active | IC50 [15]: 2 µM
